In paper PMC10061536 (ACS Omega, 2023):

Key:
[1] = DPPH radical scavenging assay; conditions: for IC50: read-out: IC50 (mM ± SEM), DPPH scavenged by 50%; for percentage antioxidant potential: at tested concentrations, IC50 not calculated
Outline: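 Radical scavenging of DPPH by the test compound, with ascorbic acid as the reference.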

[2] = system: α-amylase; test: α-Amylase inhibition assay; assay type: biochemical; conditions: for IC50: read-out: IC50 ± SEM, α-amylase inhibition
[3] = molecular target: Bovine serum albumin (BSA)-glucose model (Bos taurus, UniProt P02769); test: In vitro anti-glycation assay, BSA-glucose model; assay type: biochemical; conditions: for inhibition at 100 ppm / inhibition at 200 ppm / inhibition at 400 ppm / inhibition at 600 ppm / inhibition at 800 ppm / inhibition at 1000 ppm: read-out: % age antiglycation inhibition
Outline: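 Glycation is read by measuring the fluorescence of glycated products on a spectrofluorometer.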

Sequence of Bovine serum albumin (BSA)-glucose model (P02769 25-607): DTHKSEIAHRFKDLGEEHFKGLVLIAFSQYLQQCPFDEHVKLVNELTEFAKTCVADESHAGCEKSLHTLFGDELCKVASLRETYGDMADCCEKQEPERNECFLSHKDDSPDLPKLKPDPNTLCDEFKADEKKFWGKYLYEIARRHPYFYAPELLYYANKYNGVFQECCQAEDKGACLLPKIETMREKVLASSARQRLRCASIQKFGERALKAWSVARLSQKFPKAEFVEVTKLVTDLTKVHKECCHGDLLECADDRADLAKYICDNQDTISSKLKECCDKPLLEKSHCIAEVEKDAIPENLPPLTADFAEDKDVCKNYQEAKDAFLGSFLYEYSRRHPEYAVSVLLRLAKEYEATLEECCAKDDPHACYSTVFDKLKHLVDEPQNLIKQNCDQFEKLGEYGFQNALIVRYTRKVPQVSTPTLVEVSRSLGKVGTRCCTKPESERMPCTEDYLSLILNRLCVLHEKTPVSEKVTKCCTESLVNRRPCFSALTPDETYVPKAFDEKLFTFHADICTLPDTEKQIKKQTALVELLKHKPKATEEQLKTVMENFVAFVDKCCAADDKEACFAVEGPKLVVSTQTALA

SMILES	% age antioxidant potential ([1]; 3 mM) [%]	% age antioxidant potential ([1]; 6 mM) [%]	% age antioxidant potential ([1]; 9 mM) [%]	% age antioxidant potential ([1]; 12 mM) [%]	% age antioxidant potential ([1]; 15 mM) [%]	IC50 [1] [mM]	% age α-amylase inhibition ([2]; 1 μM) [%]	% age α-amylase inhibition ([2]; 5 μM) [%]	% age α-amylase inhibition ([2]; 10 μM) [%]	IC50 [2] [µM]	inhibition at 100 ppm [3] [%]	inhibition at 200 ppm [3] [%]	inhibition at 400 ppm [3] [%]	inhibition at 600 ppm [3] [%]	inhibition at 800 ppm [3] [%]	inhibition at 1000 ppm [3] [%]	percentage antioxidant potential [1]	IC50 [3] [µM]
COc1cc(Br)c(C=NNc2nc(-c3ccc(F)cc3)cs2)cc1OC [3a, 2-(2-(2-Bromo-4,5-dimethoxybenzylidene)hydrazinyl)-4-(4-fluorophenyl)thiazole]	0.00	18.82	32.72	47.58	67.95	12.39 ± 0.1	35.96	51.11	69.11	6.41 ± 0.09	80.9	82.1	84.8	85.9	87	89.9	–	–
Cc1ccc(C=NNc2nc(-c3ccc(F)cc3)cs2)c(Br)c1 [3b, 2-(2-(2-Bromo-4-methylbenzylidene)hydrazinyl)-4-(4-fluorophenyl)thiazole]	8.77	23.69	36.38	53.65	69.82	11.3 ± 0.14	31.95	51.54	62.71	6.87 ± 0.01	81.2	84.6	85.2	86.2	86.8	87.5	–	–
CC(CCc1ccccc1)=NNc1nc(-c2ccc(F)cc2)cs1 [3c, 4-(4-Fluorophenyl)-2-(2-(4-phenylbutan-2-ylidene)hydrazinyl)thiazole]	0.00	11.13	34.28	57.51	73.34	11.4 ± 0.12	30.03	45.41	58.12	7.52 ± 0.05	67.6	68.9	69.7	75.7	77.9	81.6	–	–
Fc1ccc(-c2csc(NN=Cc3ccc(C(F)(F)F)cc3)n2)cc1 [3d, 4-(4-Fluorophenyl)-2-(2-(4-(trifluoromethyl)benzylidene)hydrazinyl)thiazole]	23.48	34.45	45.32	56.39	63.78	10.68 ± 0.08	36.97	49.93	62.35	6.92 ± 0.12	87.4	87.9	89	89.5	90.9	92.3	–	–
Cc1ccc(C=NNc2nc(-c3ccc(F)cc3)cs2)o1 [3e, 4-(4-Fluorophenyl)-2-(2-((5-methylfuran-2-yl)methylene)hydrazinyl)thiazole]	0.00	8.26	19.32	44.74	49.04	–	30.06	41.20	57.45	7.77 ± 0.01	68.7	69.7	70.7	71.8	72.8	73.7	less than 50%	–
CC(=NNc1nc(-c2ccc(F)cc2)cs1)c1cccc(Br)c1 [3f, 2-(2-(1-(3-Bromophenyl)ethylidene)hydrazinyl)-4-(4-fluorophenyl)thiazole]	0.00	0.00	19.48	28.70	40.73	–	34.92	51.68	62.28	6.88 ± 0.16	84.1	86.7	87.3	88	90.4	91.3	less than 50%	–
CC(=NNc1nc(-c2ccc(F)cc2)cs1)c1ccc(F)cc1 [3g, 4-(4-Fluorophenyl)-2-(2-(1-(4-fluorophenyl)ethylidene)hydrazinyl)thiazole]	0.00	0.00	0.00	0.00	8.45	–	38.00	49.56	62.75	6.9 ± 0.23	24.3	34.6	48.8	54.3	66.6	74.6	less than 50%	1770
Oc1ccc(Cl)cc1C=NNc1nc(-c2ccc(F)cc2)cs1 [3h, 4-Chloro-2-((2-(4-(4-fluorophenyl)thiazol-2-yl)hydrazinylidene)methyl)phenol]	0.00	0.00	0.00	8.78	23.25	–	55.89	69.05	82.47	5.14 ± 0.03	50.9	56.5	65.5	68.4	69	70.7	less than 50%	–
Fc1ccc(-c2csc(NN=Cc3cccc(C(F)(F)F)c3)n2)cc1 [3i, 4-(4-Fluorophenyl)-2-(2-(3-(trifluoromethyl)benzylidene)hydrazinyl)thiazole]	0.00	8.64	18.87	32.26	46.53	–	38.90	51.09	64.58	6.7 ± 0.08	88	88.5	89.1	90	91.2	92.2	less than 50%	–
C[C@H]1O[C@H](O[C@H]2[C@H](O)[C@@H](O)[C@@H](O[C@H]3[C@H](O)[C@@H](O)C(O)O[C@@H]3CO)O[C@@H]2CO)[C@H](O)[C@@H](O)[C@@H]1N[C@H]1C=C(CO)[C@@H](O)[C@H](O)[C@H]1O (stereo partly shown) [acarbose, reference compound]	–	–	–	–	–	–	53.42	66.81	74.77	–	–	–	–	–	–	–	–	–
O=C1O[C@H]([C@@H](O)CO)C(O)=C1O [ascorbic acid, reference compound]	52.34	61.01	74.41	81.85	84.92	7.18 ± 0.01	–	–	–	–	–	–	–	–	–	–	–	–
